The whole screen tested about 220,000 compounds, of which about 390 (0.18%) were called active. Shown is part of a subset that was picked to be rich in actives. Values without a mark were called inactive.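 The calls were made as follows: active = activation above its plate's cutoff, the mean activation of test wells on that plate plus 3 SD (cut at about 19% in these data); inactive = the rest.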 Residues, ends and D or L forms follow the SMILES beside them. *: point of attachment. OPac = O=C(CO*)c1ccccc1; Bz = O=C(c1ccccc1)*
test system: transient receptor potential cation channel N1 (TRPN1/NompC), Danio rerio; assay: TRPN1 activation via calcium influx – cell-based, HEK293, calcium fluorescence, zebrafish, primary screen (AID 1424); details: HEK293 zebrafish TRPN1-YFP, Fluo-8 calcium fluorescence; at 3 µM; hits give high values; 100% = response to 87 µM carbachol;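 also: 0% = DMSO alone and 100% = 87 µM carbachol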
Outline: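 Material: zebrafish TRPN1-YFP in HEK293 cells. Doses: one dose of 3 µM, 0.3% DMSO. Incubation: dye 1 h 37 °C plus 30 min RT. Measured by: intracellular calcium fluorescence with Fluo-8.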

| Compound | activation |
| --- | --- |
| O=C(N1CCCCC1)N1CCN(C(=O)N2CCCCC2)CC1 | 1.43% |
| CCN(CC)c1ccc2cc(C(=O)O)c(=O)oc2c1 | 1.02% |
| CCCCCCCCCOC1OC(CO)C(O)C(O)C1NC(C)=O (stereo not drawn) | 1.72% |
| CCOC(=O)c1c(C)oc(C)c(C(=O)OCC)c1=O | 1.29% |
| COc1ccc(/C=N/NC(=O)C(C)N(c2ccc(OC)cc2)S(C)(=O)=O)cc1 (stereo not drawn) | 0.5% |
| COc1cc(OC)c(-n2cc(-c3ccc(Cl)cc3)[nH]c2=O)cc1Cl | 32.6% (active) |
| CN(C)CCOCCOc1ccc(Cl)c2ccccc12 | 1.52% |
| O=C(NCCc1c[nH]c2ccccc12)C(=O)NCC1CCCO1 (stereo not drawn) | 0.46% |
| C=C(C)CNC(=S)N/N=C/c1ccccc1OCC(=O)O | 1.26% |
| COc1cc(NC(=O)c2cccnc2SC)cc(OC)c1 | -0.29% |
| COc1ccc(OC)c(-c2c(=O)n(OCc3ccccc3Br)c3ccccc3[n+]2[O-])c1 | -1.72% |
| CC#CC[N+](C)(C)CCCCCC | -0.58% |
| COCc1cc(=O)[nH]c(SC)n1 | 1.98% |
| COc1cc(OC)c(C(=O)NC2CC(C)(C)NC(C)(C)C2)cc1OC | 2.05% |
| COc1cc(/C=N\Nc2nc(-c3cccs3)c(NC(C)=O)s2)ccc1O | 0.7% |
| CCOc1ccc2c(=O)c(-c3ccc4c(c3)OCCCO4)c(C)oc2c1 | -1.72% |
| CCn1c(Cc2ccccc2)nnc1SCC(=O)Nc1ccccc1 | 0.58% |
| Cc1cc(C)n(Cc2cnc(N3CCOCC3)s2)n1 | 0.48% |
| O=C(Cc1c(F)cccc1Cl)Nc1ncc([N+](=O)[O-])s1 | 18.3% |
| Cc1ccc(O)c(NC(=O)COc2cc(C)ccc2C)c1 | -0.38% |
| CCOC(=O)/C(=N\Nc1ccccc1Cl)N(C)C1CCS(=O)(=O)C1 (stereo not drawn) | -0.61% |
| COc1cc(-c2cc(C(=O)OCC(=O)Nc3ccc4c(c3)OCO4)c3ccccc3n2)cc(OC)c1OC | -1.87% |
| O=C(COc1ccccc1)N1CCN=C1SCc1cccc(F)c1 | -0.02% |
| CCN1/C(=C/c2ccc3ccc(C)cc3[n+]2CC)Sc2ccccc21 | 30.7% (active) |
| Cc1ccc(N2C(=O)S/C(=C/c3cn(C)c4ccccc34)C2=O)cc1 | 1.3% |

| Compound | activation |
| --- | --- |
| O=C(O)CCN(Cc1ccccc1)S(=O)(=O)c1c(Cl)cccc1Cl | 0.3% |
| O=C(NCCCN1CCN(c2ccc(F)cc2)CC1)Nc1ccc([N+](=O)[O-])cc1 | 10.4% |
| C=CCNC(=S)N1CCc2[nH]c3ccccc3c2C1 | 0.61% |
| CCC(C(=O)OCC(=O)Nc1ccc(C(=O)Nc2ccc(OC)cc2)cc1)c1ccccc1 (stereo not drawn) | 2.79% |
| N#C/C(=C/c1ccc(N2CCCCC2)o1)C(=O)NCCc1c[nH]c2ccccc12 | 29.5% (active) |
| O=C(CCNC(=O)Cn1ccc2ccccc2c1=O)NCCC1=CCCCC1 | -0.5% |
| N#C/C(=C/c1ccc(-c2ccccc2[N+](=O)[O-])o1)C(=O)NCCN1CCCCC1 | -2.16% |
| CC(=O)Nc1ccccc1C(=O)C(=O)Nc1ccc(F)cc1 | 0% |
| CC(C)(c1ccccc1)c1ccc(OCCN)cc1 | 2.87% |
| Cc1cccc(C)c1Nc1c(-c2ccccc2O)nc2ncccn12 | 1.43% |
| COc1ccc(-c2cn(-c3ccc(OC)cc3)c(=S)[nH]2)cc1 | -0.09% |
| Cc1ccc(-n2c(C)cc(/C=N/Nc3ccc([N+](=O)[O-])cn3)c2C)c(C)c1 | -0.82% |
| CCN(CC)c1ccc2cc(C(N)=O)/c(=N\NC(=O)c3ccncc3)oc2c1 | 31.1% (active) |
| NS(=O)(=O)c1ccc(NC(=O)COC(=O)c2ccc(Cl)nc2)cc1 | 1.46% |
| COC(=O)c1ccc(C(NC(=O)OCc2ccccc2)/C(C)=C/[C@@H](C)C(=O)NCc2ccc(OC)c(OC)c2)cc1 (stereo partly drawn) | -0.55% |
| Cc1ccc(NC(=O)CN(C)CC(=O)Nc2cccc(F)c2)cc1[N+](=O)[O-] | 8.52% |
| Cc1nn(C)cc1N1C(=O)c2cccc3c(N)ccc(c23)C1=O | 23.7% (active) |
| CCOc1cc(/C=C(\C#N)c2nc(-c3cccs3)c(NC(C)=O)s2)ccc1O | 26.9% (active) |
| Cc1nn(-c2cc(Cl)ccc2N)c(=O)c2ccccc12 | -1.21% |
| Cc1ccc(C2C(C#N)C(C#N)N3CCCN23)cc1 (stereo not drawn) | -0.02% |
| O=C(NNC(=S)NCc1ccco1)C(c1ccccc1)c1ccccc1 | -0.07% |
| O=C(CCN1CCN(c2ccccc2)CC1)NNC(=S)Nc1ccccc1 | 2.77% |
| O=C(NC(=O)N1CCSCC1)c1c(Cl)cccc1Cl | 2.1% |
| CONc1nc2nonc2nc1NOC | 2.6% |
| COC(=O)c1cc(NC(=O)CN2CCN(C(C)=O)CC2)cc(C(=O)OC)c1 | 2.13% |

| Compound | activation |
| --- | --- |
| CCn1c(CSc2ncccn2)nnc1SCC(=O)N1c2ccccc2CC1C (stereo not drawn) | -0.46% |
| CCOc1ccc(NC(=O)c2ccccc2NS(C)(=O)=O)cc1 | 0.2% |
| CC(=O)c1ccc(N2CCN(S(=O)(=O)c3c(C)[nH]c(=O)[nH]c3=O)CC2)cc1 | 0.25% |
| CC1(C)CC(=O)C(C2c3ccccc3S(=O)(=O)c3ccccc32)C(=O)C1 | -1.19% |
| CN(C)C=NC(=O)c1cccn1-c1ncc(C(F)(F)F)cc1Cl | -0.1% |
| CN(C)CCCN(Cc1cc2cc3c(cc2[nH]c1=O)OCCO3)C(=O)NC1CCCCC1 | 1.71% |
| CC(C)(C)C(=O)CSc1nc2ccccc2o1 | -0.66% |
| COc1ccc(C(=O)N/N=C(\C)CC(=O)Nc2ccc(Cl)cn2)cc1 | -1.34% |
| CC(C)C(=O)Nc1cccc(NC(=S)NC(=O)C(c2ccccc2)c2ccccc2)c1 | 2.14% |
| COc1ccc(C(=O)NC(=S)NNC(=O)CCc2ccccc2)cc1 | 12% |
| CCC(C(=O)Nc1ccc(C(C)C)cc1)c1ccccc1 (stereo not drawn) | 29% (active) |
| Oc1ccc2ccc3cccc[n+]3c2c1 | 33.7% (active) |
| CC1=CC2=NC(=O)/C(=C/c3coc4ccccc4c3=O)C(=N)N2O1 | 35.5% (active) |
| CCOc1ccccc1N1CN(Cc2ccccc2)CNC1=S | -0.98% |
| COC(=O)C1=NN(c2ccccc2)C2C(=O)N(c3ccccc3OC)C(=O)C12 (stereo not drawn) | -0.87% |
| c1ccc2c(c1)OCCOCCOCCO2 | -2.17% |
| COc1ccc(S(=O)(=O)NC(C)C)cc1C(=O)NC1CCCCC1 | -0.93% |
| COc1ccc(NC(=S)N2N=CCC2c2ccccc2)cc1 (stereo not drawn) | 0.6% |
| C=CCNC(=O)c1ccccc1NC(=O)c1ccc(Cl)c(S(=O)(=O)Nc2cccc(C)c2C)c1 | 1.27% |
| NS(=O)(=O)c1ccc(NC(=O)COC(=O)c2c3c(nc4ccccc24)/C(=C\c2ccc4c(c2)OCO4)CCC3)cc1 | 47.9% (active) |
| CC(C)c1ccc(NC(=S)NC2CC3C=CC2C3)cc1 (stereo not drawn) | 1.72% |
| Cc1cc2nc3c(=O)n(Cc4ccccc4)c(=O)[nH]c3nc2cc1N | 37.4% (active) |
| CSc1cccc(NC(=S)N(Cc2ccccc2)Cc2ccccn2)c1 | -0.2% |
| CCc1c(O)cc2n(c1=O)-c1ccccc1C2(C)C | 1.3% |
| Cc1c(Cl)cccc1NC(=O)Nc1ccc(C(=O)N2CCCC2)cc1 | -0.96% |

| Compound | activation |
| --- | --- |
| Cc1ccc(CN(C)CC(=O)Nc2cccc([N+](=O)[O-])c2)o1 | -1.16% |
| Cc1cc(C)cc(OCC(=O)O/N=C(\N)Cc2ccc([N+](=O)[O-])cc2)c1 | -1.73% |
| CC(NC(=O)COC(=O)c1cc(=O)[nH]c2ccccc12)c1ccccc1 (stereo not drawn) | 2.26% |
| Cc1ccc(Nc2cc(C)nc3c(C)ccc([N+](=O)[O-])c23)cc1 | -2.21% |
| CC(C)(C)c1cc(NC(=O)NN2CCOCC2)nn1-c1c(Cl)cc(Cl)cc1Cl | 0.61% |
| CCOC12CC(C)(C)CC(C)(CC3=C1C(=O)CC(C)(C)C3)C2 (stereo not drawn) | 1.01% |
| O=C1NCC(=O)N(Cc2ccccc2)/C1=C/c1ccccc1 | 0.65% |
| CC1=NN(c2cccc(Cl)c2)C(=O)C12CC(C)=C(C)CS2 (stereo not drawn) | -0.78% |
| Cc1ccc(S(=O)(=O)N2CCOCC2)cc1NC(=O)CSc1nnc(N)s1 | 0.64% |
| CCN(Cc1ccccc1)S(=O)(=O)c1cc(C(=O)O)ccc1OC | -2.45% |
| Cc1cc(C)c(OCCN2CC(C)OC(C)C2)c(Br)c1 (stereo not drawn) | -2.75% |
| O=C(CNC(=O)c1ccccc1)NCC(=O)OCC(=O)c1ccccc1 (Bz-Gly-Gly-OPac) | 1.5% |
| CC(C)CC(CC(C)C)=NNC(=O)c1ccc(CSc2nncn2C)cc1 | -0.24% |
| O=C(COC(=O)c1c2c(nc3ccccc13)/C(=C\c1cccs1)CCC2)Nc1ccccc1Cl | -1.63% |
| COCCN(Cc1nc(-c2ccc(C(F)(F)F)cc2)no1)C(C)C | 0.76% |
| CC(=O)Oc1ccccc1C(=O)Nc1ncc([N+](=O)[O-])s1 | 22.2% (active) |
| C/C(=N\NC(=O)CC(C)C)c1c(C(F)(F)F)[nH]n(-c2nc3ccccc3s2)c1=O | -0.3% |
| CN=C1C=C/C(=N/N=c2\ccn(O)cc2C)C=C1C | -3.14% |
| Cc1cccc(OCC(=O)NC(=S)Nc2ccccc2N2CCOCC2)c1 | -0.19% |
| CCC(C(=O)Nc1ccc2c(c1)OCCO2)c1ccccc1 (stereo not drawn) | -0.31% |
| CCc1cccc(C)c1NC(=O)COC(=O)Cc1ccsc1 | -0.93% |
| O=C(Cc1ncc(C(F)(F)F)cc1Cl)Nc1cccc(Br)c1 | 0.3% |
| CC(C)(C)NC(=O)CN1CCC(NC(=O)C23CC4CC(CC(C4)C2)C3)CC1 | 2.37% |

Reference: PubChem BioAssay AID1424 (The Scripps Research Institute Molecular Screening Center, 2008)
